From publication PMC4846470 (Psychopharmacology, 2016)
Entries after “also recorded” stand apart in the source; their conditions may differ.

How the values were obtained:
[1] = biological target: human recombinant CB1 receptors (Homo sapiens, UniProt P21554); test: Radioligand binding to human recombinant CB1 receptors in CHO cell membranes
[2] = biological target: human CB1 cannabinoid receptors (Homo sapiens, UniProt P21554); test: Gi agonist effect: cAMP functional assay in CHO cells expressing CB1; assay type: cell-based; conditions: for Emax: CHO, read-out: Maximum Effect (%)
Sequence of human CB1 cannabinoid receptors (P21554 whole entry): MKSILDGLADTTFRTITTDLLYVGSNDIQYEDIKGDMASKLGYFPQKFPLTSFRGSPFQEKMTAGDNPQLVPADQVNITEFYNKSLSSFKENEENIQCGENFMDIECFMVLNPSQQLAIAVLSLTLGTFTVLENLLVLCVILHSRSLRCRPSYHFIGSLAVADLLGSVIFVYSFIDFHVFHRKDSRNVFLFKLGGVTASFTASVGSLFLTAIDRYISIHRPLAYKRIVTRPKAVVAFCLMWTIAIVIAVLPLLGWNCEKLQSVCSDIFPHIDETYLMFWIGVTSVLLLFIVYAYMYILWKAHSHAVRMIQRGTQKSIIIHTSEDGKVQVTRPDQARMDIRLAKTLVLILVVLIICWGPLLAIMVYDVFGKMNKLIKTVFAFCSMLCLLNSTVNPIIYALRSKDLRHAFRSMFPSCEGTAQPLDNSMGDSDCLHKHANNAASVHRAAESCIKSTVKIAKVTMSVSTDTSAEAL

Male Sprague-Dawley rats = test: Drug discrimination in rats trained to discriminate Δ^9-THC; assay type: in vivo; conditions: for Effect on rate of responding: cannabinoids at doses which substituted; for Substitution for the discriminative stimulus effects of Δ^9-THC: full substitution defined as ≥80% drug-appropriate responding
Method in brief: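 Vehicle: ethanol/Cremophor EL/0.9% saline 1:1:18. In tests both levers paid and data ran to first reinforcer or 20 min. Six rats per compound got all doses. Pretreatment was at locomotor peak-depression time. Rate was responses/time to first reinforcer.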

[3] = test system: Male ND4 Swiss–Webster mice; test: Locomotor activity; assay type: in vivo; conditions: for Time of peak (maximal) locomotor depression after injection: active doses

Sequence of human recombinant CB1 receptors (P21554 whole entry): as above

| Structure (SMILES) | Ki [1] [nM] | EC50 [2] [nM] | Emax [2] [%] | Effect on rate of responding (Male Sprague-Dawley rats; THC-trained rats) | Time of peak (maximal) locomotor depression after injection ([3]; mice, i.p.) [min] | other results |
| --- | --- | --- | --- | --- | --- | --- |
| CCCCCn1cc(C(=O)c2ccc(C)c3ccccc23)c2ccccc21 [JWH-122, (4-methyl-1-naphthalenyl)(1-pentyl-1H-indol-3-yl)-methanone] | 3.35 | 2.8 | 102 |  |  |  |
| CNC(C)Cc1ccc2c(c1)OCO2 (stereo not drawn) [MDMA, 3,4-Methylenedioxy-methamphetamine] |  |  |  | dose-dependently depressed rate of responding |  | Maximum THC-appropriate responding (Male Sprague-Dawley rats; THC-trained rats, following 1.5 mg/kg, negative control): 11%; Substitution for the discriminative stimulus effects of Δ^9-THC (Male Sprague-Dawley rats; THC-trained rats): did not substitute; also recorded: failed to substitute; Rats that failed to complete the first fixed ratio (Male Sprague-Dawley rats; following 3 mg/kg, n=9): 6 of 9 |
| CCCCCn1cc(C(=O)c2ccc(CC)c3ccccc23)c2ccccc21 [JWH-210, (4-ethyl-1-naphthalenyl)(1-pentyl-1H-indol-3-yl)-methanone] | 1.01 | 111 | 98.2 | modest depression of rate of responding |  | Mice with tremors upon handling ([3]; 8 h following 10 mg/kg i.p.): 6 of 8 |
| O=C(c1cccc2ccccc12)c1nn(CCCCCF)c2ccccc12 [THJ-2201, (1-(5-fluoropentyl)-1H-indazol-3-yl)(naphthalen-1-yl)methanone] |  | 0.64 | 96.6 |  |  |  |
| CCCCCn1nc(C(=O)NC(C(N)=O)C(C)(C)C)c2ccccc21 (stereo not drawn) [ADB-PINACA, N-[1-(aminocarbonyl)-2,2-dimethylpropyl]-1-pentyl-1H-indazole-3-carboxamide] | 0.59 | 0.024 | 99.6 |  | 20 |  |
| CCCCCn1cc(C(=O)c2ccc(OC)cc2)c2ccccc21 [RCS-4, (4-methoxyphenyl)(1-pentyl-1H-indol-3-yl)methanone] | 22.5 | 20 | 101 | modest depression of rate of responding |  | Substitution for the discriminative stimulus effects of Δ^9-THC (Male Sprague-Dawley rats; THC-trained rats): full substitution |
| CCCCCc1cc(O)c2c(c1)OC(C)(C)[C@@H]1CCC(C)=C[C@@H]21 [Δ^9-THC, Δ^9-Tetrahydrocannabinol, reference compound] |  |  |  |  | 30 to 60 | ED50 Drug Discrimination (discriminative stimulus effects) (Male Sprague-Dawley rats; THC-trained rats, i.p., mean with 95% confidence interval): 1.15 (0.21 to 6.27) mg/kg; ED50 Locomotor Activity (locomotor depressant effects) ([3]; mice, i.p., dose producing 1/2 maximal depression, mean with 95% confidence interval): 12.99 (2.51 to 67.21) mg/kg |
| CCCCCn1cc(C(=O)NC(C(N)=O)C(C)(C)C)c2ccccc21 (stereo not drawn) [ADBICA, N-(1-amino-3,3-dimethyl-1-oxobutan-2-yl)-1-pentyl-1H-indole-3-carboxamide] | 1.3 | 0.38 | 97.4 |  | ≤ 20 |  |
